Experimental data from ChEMBL document CHEMBL1275574, “Lysine-enriched cecropin-mellitin antimicrobial peptides with enhanced selectivity” (Antimicrob Agents Chemother, 2008).
≈ marks a conversion by molar mass, not a printed value. Peptide text beside a SMILES is read from it.

Legend:
[1] = Selectivity index, Ratio of MIC for Escherichia coli BL21 to fraction of human erythrocyte hemolysis at 64 uM; type: functional
Pseudomonas aeruginosa = assay: Antimicrobial activity against Pseudomonas aeruginosa PAO1; type: functional
Procedure, shortened: (§1)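 MICs were determined by standard methods on the gram-negative strains and on S. aureus strains 6538p (methicillin-sensitive) and BBA-41 (methicillin-resistant). Peptides had acetylated N termini and amidated C termini, and were purified by RP-HPLC. Reported as the range of values seen in at least three independent experiments.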

J774.A1 [2] = assay: Cytotoxicity against mouse […] cell assessed as survival rate; type: functional; parameters: concentration or dose not given beside the values
Procedure, shortened: (§2)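 Cultured murine macrophages were exposed to peptide at a final concentration of 30 μM or 10 μM, depending on the peptide. Viability was read by MTT conversion to formazan. Results are percent survival versus buffer-treated controls, as mean and standard error of the mean of at least three independent experiments.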

[3] = Selectivity index, Ratio of MIC for Staphylococcus aureus 6538p to fraction of human erythrocyte hemolysis at 64 uM; type: functional
[4] = Selectivity index, Ratio of MIC for Pseudomonas aeruginosa PAO1 to fraction of human erythrocyte hemolysis at 64 uM; type: functional
[5] = Selectivity index, Ratio of MIC for Staphylococcus epidermidis to fraction of human erythrocyte hemolysis at 64 uM; type: functional
[6] = test system: Staphylococcus epidermidis; assay: Antimicrobial activity against Staphylococcus epidermidis; type: functional
RAW264.7 [7] = assay: Cytotoxicity against mouse RAW264.7 cell assessed as survival rate; type: functional; parameters: concentration or dose not given beside the values; procedure, shortened: as §2
Homo sapiens = organism: Homo sapiens; assay: Hemolysis of human erythrocyte at 64 uM; type: ADME
Procedure, shortened: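 Peptide (64 μM) was incubated with a 1% suspension of fresh human erythrocytes at 37°C for 1 h. Released hemoglobin was measured and expressed relative to cells lysed with 1% Triton X-100. Values are means of multiple independent experiments.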

Escherichia coli = assay: Antimicrobial activity against Escherichia coli BL21; type: functional; procedure, shortened: as §1
Staphylococcus aureus [8] = assay: Antimicrobial activity against Staphylococcus aureus BBA-41; type: functional; procedure, shortened: as §1
Staphylococcus aureus [9] = assay: Antimicrobial activity against Staphylococcus aureus 6538p; type: functional; procedure, shortened: as §1
RAW264.7 [10] = assay: Cytotoxicity against mouse RAW264.7 cell assessed as survival rate at 10 uM; type: functional; procedure, shortened: as §2
J774.A1 [11] = assay: Cytotoxicity against mouse […] cell assessed as survival rate at 10 uM; type: functional; procedure, shortened: as §2

| Compound | Selectivity Index [1] | MIC (Pseudomonas aeruginosa) [µM] | Activity (J774.A1 [2]) [%] | Selectivity Index [3] | Selectivity Index [4] | Selectivity Index [5] | MIC [6] [µM] | Activity (RAW264.7 [7]) [%] | Hemolysis (Homo sapiens) [%] | MIC (Escherichia coli) [µM] | MIC (Staphylococcus aureus [8]) [µM] | MIC (Staphylococcus aureus [9]) [µM] | Activity (RAW264.7 [10]) [%] | Activity (J774.A1 [11]) [%] |
| --- | --- | --- | --- | --- | --- | --- | --- | --- | --- | --- | --- | --- | --- | --- |
| CC[C@H](C)[C@H](NC(=O)[C@H](CCCCN)NC(=O)[C@H](CCCCN)NC(=O)[C@H](Cc1ccccc1)NC(=O)[C@H](CC(C)C)NC(=O)[C@H](CCCCN)NC(=O)[C@H](Cc1c[nH]c2ccccc12)NC(=O)[C@H](CCCCN)NC(C)=O)C(=O)NCC(=O)N[C@@H](CCCCN)C(=O)N[C@H](C(=O)N[C@@H](CC(C)C)C(=O)N[C@@H](CCCCN)C(=O)N[C@H](C(=O)N[C@@H](CC(C)C)C(N)=O)C(C)C)C(C)C (Ac-KWKLFKKIGKVLKVL-NH2) | 1.5 | 1 (≈ 1.87 µg/mL) | 43 | 0.8 | 0.4 | 3 | 0.5 (≈ 0.935 µg/mL) | 56 | 67 | 0.5 (≈ 0.935 µg/mL) | 4 (≈ 7.48 µg/mL) | 1 (≈ 1.87 µg/mL) |  |  |
| CC[C@H](C)[C@H](NC(=O)[C@H](CCCCN)NC(=O)[C@H](CCCCN)NC(=O)[C@H](Cc1ccccc1)NC(=O)[C@H](CC(C)C)NC(=O)[C@H](CCCCN)NC(=O)[C@H](Cc1c[nH]c2ccccc12)NC(=O)[C@H](CCCCN)NC(C)=O)C(=O)NCC(=O)N[C@@H](C)C(=O)N[C@H](C(=O)N[C@@H](CC(C)C)C(=O)N[C@@H](CCCCN)C(=O)N[C@@H](CCCCN)C(=O)N[C@@H](CC(C)C)C(N)=O)C(C)C (Ac-KWKLFKKIGAVLKKL-NH2) | 6.25 | 2 (≈ 3.68 µg/mL) | 74 | 3 | 6.25 | 48 | 0.25 (≈ 0.46 µg/mL) | 88 | 4 | 1 (≈ 1.84 µg/mL) | 8 (≈ 14.7 µg/mL) | 4 (≈ 7.37 µg/mL) |  |  |
| CC[C@H](C)[C@H](NC(=O)[C@H](CCCCN)NC(=O)[C@H](CCCCN)NC(=O)[C@H](Cc1ccccc1)NC(=O)[C@H](CCCCN)NC(=O)[C@H](CCCCN)NC(=O)[C@H](Cc1c[nH]c2ccccc12)NC(=O)[C@H](CCCCN)NC(C)=O)C(=O)NCC(=O)N[C@@H](C)C(=O)N[C@H](C(=O)N[C@@H](CC(C)C)C(=O)N[C@@H](CCCCN)C(=O)N[C@@H](CCCCN)C(=O)N[C@@H](CC(C)C)C(N)=O)C(C)C (Ac-KWKKFKKIGAVLKKL-NH2) | 16.7 | 1 (≈ 1.86 µg/mL) | 94 | <0.5 | 8.3 | 68 | 0.5 (≈ 0.928 µg/mL) | 104 | 3 | 1 (≈ 1.86 µg/mL) | > 16 | > 16 |  |  |
| CC[C@H](C)[C@H](NC(=O)[C@H](CCCCN)NC(=O)[C@H](CCCCN)NC(=O)[C@H](Cc1ccccc1)NC(=O)[C@H](CCCCN)NC(=O)[C@H](CCCCN)NC(=O)[C@H](Cc1c[nH]c2ccccc12)NC(=O)[C@H](CCCCN)NC(C)=O)C(=O)NCC(=O)N[C@@H](C)C(=O)N[C@H](C(=O)N[C@@H](CC(C)C)C(=O)N[C@@H](CCCCN)C(=O)N[C@H](C(=O)N[C@@H](CC(C)C)C(N)=O)C(C)C)C(C)C (Ac-KWKKFKKIGAVLKVL-NH2) | 9.5 | 0.5 (≈ 0.914 µg/mL) | 81 | 0.3 | 4.8 | 9.5 | 0.5 (≈ 0.914 µg/mL) | 73 | 21 | 0.25 (≈ 0.457 µg/mL) | > 16 | 16 (≈ 29.2 µg/mL) |  |  |
| CC[C@H](C)[C@H](NC(=O)[C@H](CCCCN)NC(=O)[C@H](CCCCN)NC(=O)[C@H](Cc1ccccc1)NC(=O)[C@H](CC(C)C)NC(=O)[C@H](CCCCN)NC(=O)[C@H](Cc1c[nH]c2ccccc12)NC(=O)[C@H](CCCCN)NC(C)=O)C(=O)NCC(=O)N[C@@H](CCCCN)C(=O)N[C@H](C(=O)N[C@@H](CC(C)C)C(=O)N[C@@H](CCCCN)C(=O)N[C@@H](CCCCN)C(=O)N[C@@H](CC(C)C)C(N)=O)C(C)C (Ac-KWKLFKKIGKVLKKL-NH2) | 12.5 | 1 (≈ 1.9 µg/mL) | 45 | 1.5 | 6.25 | 50 | 0.25 (≈ 0.475 µg/mL) | 57 | 8 | 1 (≈ 1.9 µg/mL) | 16 (≈ 30.4 µg/mL) | 4 (≈ 7.59 µg/mL) |  |  |
| CC[C@H](C)[C@H](NC(=O)[C@H](CCCCN)NC(=O)[C@H](CCCCN)NC(=O)[C@H](Cc1ccccc1)NC(=O)[C@H](CCCCN)NC(=O)[C@H](CCCCN)NC(=O)[C@H](Cc1c[nH]c2ccccc12)NC(=O)[C@H](CCCCN)NC(C)=O)C(=O)NCC(=O)N[C@@H](CCCCN)C(=O)N[C@H](C(=O)N[C@@H](CC(C)C)C(=O)N[C@@H](CCCCN)C(=O)N[C@H](C(=O)N[C@@H](CC(C)C)C(N)=O)C(C)C)C(C)C (Ac-KWKKFKKIGKVLKVL-NH2) | 22 | 0.5 (≈ 0.942 µg/mL) | 88 | 0.7 | 11 | 44 | 0.25 (≈ 0.471 µg/mL) | 86 | 9 | 0.5 (≈ 0.942 µg/mL) | > 16 | 16 (≈ 30.2 µg/mL) |  |  |
| CC[C@H](C)[C@H](NC(=O)[C@H](CCCCN)NC(=O)[C@H](CCCCN)NC(=O)[C@H](Cc1ccccc1)NC(=O)[C@H](CC(C)C)NC(=O)[C@H](CCCCN)NC(=O)[C@H](Cc1c[nH]c2ccccc12)NC(=O)[C@H](CCCCN)NC(C)=O)C(=O)NCC(=O)N[C@@H](C)C(=O)N[C@H](C(=O)N[C@@H](CC(C)C)C(=O)N[C@@H](CCCCN)C(=O)N[C@H](C(=O)N[C@@H](CC(C)C)C(N)=O)C(C)C)C(C)C (Ac-KWKLFKKIGAVLKVL-NH2) | 2.2 | 2 (≈ 3.62 µg/mL) |  | 1.1 | 0.56 | 2.2 | 0.5 (≈ 0.906 µg/mL) |  | 45 | 0.5 (≈ 0.906 µg/mL) | 1 (≈ 1.81 µg/mL) | 0.5 (≈ 0.906 µg/mL) | 21 | 16 |
